# This is a sample that favours compounds with a hit; in the whole collection about 2.4% have one here.
# CTSL1 counter – blocks F. hepatica cathepsin L1 in PFM18AAP counter-screen. actives 0.49% (n = 300,000). recombinant F. hepatica cathepsin L1, Z-Leu-Arg-MCA fluorescence. inhibition, % at 5.96 µM;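 active = inhibition above the mean of all tested compounds plus 3 SD, set per screening campaign, cut at about 17% in these data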;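 note: 0% = plate median of test compound wells and 100% = 1 µM Z-Phe-Ala-diazomethylketone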
# PP5 inh – PP5 (human) phosphatase inhibition; AID 1987; actives 0.18% (n = 320,000); inhibition, % at 6.7 µM; purified PP5c, OMFP substrate fluorescence; P53041;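 active = inhibition above the campaign's mean inhibition across all tested compounds plus 3 SD, cut at about 9.5% in these data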;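 note: 0% = DMSO only and 100% = 100 µM cantharidin control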
# Target sequence (P53041 whole entry, looked up): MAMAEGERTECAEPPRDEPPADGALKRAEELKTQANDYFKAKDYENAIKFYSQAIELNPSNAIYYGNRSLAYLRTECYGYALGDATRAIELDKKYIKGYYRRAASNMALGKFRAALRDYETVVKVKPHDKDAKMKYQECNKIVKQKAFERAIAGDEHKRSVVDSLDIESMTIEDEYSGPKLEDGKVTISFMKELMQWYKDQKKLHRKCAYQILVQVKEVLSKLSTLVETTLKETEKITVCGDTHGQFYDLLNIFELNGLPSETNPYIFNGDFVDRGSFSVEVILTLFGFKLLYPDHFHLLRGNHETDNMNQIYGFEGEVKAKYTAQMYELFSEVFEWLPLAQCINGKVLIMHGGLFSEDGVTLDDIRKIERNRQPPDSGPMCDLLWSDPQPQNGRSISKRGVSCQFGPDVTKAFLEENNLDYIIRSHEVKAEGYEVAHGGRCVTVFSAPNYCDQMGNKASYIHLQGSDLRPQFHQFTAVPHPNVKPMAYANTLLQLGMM
# Cardio protect – protects H9c2 cardiomyocytes from peroxide injury; H2O2 injury protection, ATPLite, 2 h; protection from H2O2 cell death, % at 20 µM; actives 0.63% (n = 360,000);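 active = compounds giving at least 50% protection of heart cells from peroxide-induced death in the single-dose screen, raw or plate-pattern-corrected value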;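 note: 0% = DMSO wells with peroxide and 100% = DMSO wells without peroxide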
# T cruzi repl – blocks replication of Trypanosoma cruzi. T. cruzi beta-gal in NIH3T3, luminescence, 90 h. inhibition, % (no concentration beside the values). actives 1.4% (n = 300,000). AID 1885;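 active = mean inhibition across valid replicates above about 55%, limit read from the data; inconclusive = mean below that limit but half or more replicates reach it; inactive = mean below it, under half of replicates reach it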;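 note: signal also drops with host cell toxicity which is not excluded here; 0% = plate median of DMSO wells and 100% = zero luminescence signal; higher percent means less beta-gal luminescence so fewer parasites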
#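 Material: NIH/3T3 host cells with β-galactosidase reporter T. cruzi; Input: 5,000 host fibroblasts per well; Medium: DMEM, 2% fetal bovine serum; Compound: 50 nL DMSO compound solution per well; Schedule: 3 h host attachment, then at least 90 h co-culture; Detection: luminescent β-galactosidase signal after 60 min lysis.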
# GASC-1 inh – blocks human GASC-1 demethylase activity; GST-JMJD2C(1-420) H3K9me3 demethylation, DELFIA europium; inhibition, % at 2.35 µM; Q9H3R0; actives 0.069% (n = 330,000); AID 2099;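 active = more than half of a compound's replicate wells show inhibition beyond 50%, single wells judged on their own value; inconclusive = some, but no more than half, of replicates pass 50% inhibition; inactive = no replicate passes 50% inhibition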;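 note: signal counts dimethyl H3K9 product captured on neutravidin plate; 0% = median of DMSO wells and 100% = 0.3 times that DMSO median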
# pCIP destab – p/CIP protein destabilization | Q05BA5 | decrease of EGFP signal, % at 10 µM | actives 0.01% (n = 290,000) | F442A p/CIP-EGFP cells, EGFP fluorescence, 16 h;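 active = EGFP signal decrease of at least 30% at 10 µM or well 3 SD below plate mean, unless failing retest; inactive = the rest, including hits failing retest or dose response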
# Numbers without * were called inactive; u = inconclusive; x = no result given.
SMILES,CTSL1 counter,PP5 inh,Cardio protect,T cruzi repl,GASC-1 inh,pCIP destab
COc1ccc(C(=O)Nc2cccc(NC(=O)c3ccc(OC)c(OC)c3)n2)cc1OC,-0.5,3.5,53.5*,-39.6,2.0,13.5
COc1ccccc1NC(=O)c1c(Nc2ccccc2F)sc(C(=O)Nc2cccc(Cl)c2)c1N,-0.4,0.4,-20.8,6.4,5.8,-3.0
COc1ccc(C(CNc2ccc(S(=O)(=O)N3CCCC3)cc2[N+](=O)[O-])N2CCCC2)cc1 (stereo not drawn),-3.0,3.0,-3.6,59.2*,-10.1,6.9
Cc1ccc(-c2nn(-c3ccccc3)cc2CO)cc1,1.4,1.3,-5.6,1.4,-6.4,-5.4
Cc1[nH]n(-c2ccccc2)c(=O)c1/C=N/O,-2.1,1.0,3.2,-7.4,-3.0,2.1
Cc1ccc(-c2nn(-c3ccccc3)cc2C(=O)Nc2ccc(C)c(S(=O)(=O)N3CCOCC3)c2)cc1,-0.1,1.6,0.5,72.9*,-5.0,3.1
O=C(Nc1cccc(Cl)c1)Nc1nc(-c2ccc(Cl)cc2)cs1,-5.2,0.4,-21.0,u,12.2,-15.2
OCC1(CCCc2ccccc2)CCN(Cc2cnc(N3CCOCC3)s2)CC1,3.0,0.4,-20.0,58.7*,23.5,-2.7
CCN1CCN(c2cc(C)c3cc(NC(=O)c4ccccc4F)ccc3n2)CC1,x,x,x,x,x,-2.8
COc1cc2c(-c3ccc4cc[nH]c4c3)c(-c3ccc(C#N)cc3)oc(=O)c2cc1OC,x,3.3,-1.4,x,-9.7,x
COc1ccccc1N1CCN(C(CNS(=O)(=O)c2cc(F)ccc2F)c2cccnc2)CC1 (stereo not drawn),0.0,4.1,3.5,64.7*,12.2,-11.0
CCc1nc2ccc(C(=O)NCc3cccs3)cn2c1N(C)Cc1nccs1,x,x,48.5*,x,x,x
c1ccc(Cc2c[nH]c3ccccc23)cc1,-2.6,7.8,0.1,2.5,-9.2,-8.3
COC(=O)c1ccccc1NC(=O)c1ccc2nccnc2c1,5.4,1.5,64.2*,-7.9,-3.5,-3.1
CC(NC(=O)CSc1nnnn1C1CC1)c1ccccc1Br (stereo not drawn),x,x,-2.6,x,-1.7,x
COc1cccc(C(=O)NNS(=O)(=O)c2ccc(C)cc2)c1,-2.3,-1.4,1.0,2.6,3.6,2.0
CC1CC(C)CN(c2ccc(C(=O)NCc3ccc4c(c3)OCO4)cc2[N+](=O)[O-])C1 (stereo not drawn),1.8,3.2,-7.9,64.8*,6.0,-8.9
C=CCOc1c(Cl)cc(CNCCCN2CCOCC2)cc1OC,-1.9,5.8,8.1,55.9*,1.4,-0.7
Nc1ncnc2c1ncn2[C@@H]1O[C@H](CNC(=O)[C@@H]2C[C@H](F)CN2)[C@@H](O)[C@H]1O,x,x,-9.9,x,x,x
O=C(CN1CCN(S(=O)(=O)c2ccc(Br)cc2)CC1)N/N=C/c1ccc(Br)s1,4.3,5.2,-2.4,63.2*,-4.7,4.4
COc1ccc(NC(=O)C2CCN(S(=O)(=O)c3ccc4c(c3)CC(C)N4C(C)=O)CC2)c(OC)c1 (stereo not drawn),-0.5,2.4,-2.4,9.3,4.9,-5.4
O=C(O)[C@@H]1CCCN1S(=O)(=O)c1cccc2cccnc12,-7.2,0.5,5.5,x,-3.8,x
CN(C)CCCN(C(=O)CCc1ccccc1)c1nc2c(F)cccc2s1,1.8,1.2,23.8,58.4*,-0.3,-14.8
COc1cccc(C#CC2=CC(=O)C[C@H](c3ccc(F)cc3)C2)c1,x,x,-23.6,x,x,x
COc1ccccc1NC(=O)c1cc(OC)c(OC)cc1[N+](=O)[O-],-3.5,-0.3,2.3,-1.4,-0.2,-0.3
CSc1ccccc1C(=O)Nc1ccc(C)c(C)c1,-4.0,4.9,-3.7,2.0,101.8*,5.7
c1ccc(CNc2nc(-c3ccccn3)nc3ccccc23)cc1,7.5,-0.3,18.2,19.2,2.9,-9.4
CCN1/C(=C\C(=S)Nc2ccccc2)Sc2ccccc21,4.3,-1.3,-25.5,14.0,10.1,-12.5
CC[n+]1ccc(/C=C/c2c[nH]c3ccccc23)cc1,0.4,0.3,-8.4,70.5*,-1.4,-268.0

# Screening results as filed in PubChem BioAssay.
